Results on 47 sequences are retold here after the EternaBench riboswitch data.

This series relates to MS2 coat protein. Kind of series: apparent Kd, MS2 coat protein; higher = weaker binding; RNA-MaP array; theophylline 2 mM where present. A digest of the protocol:
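Two titrations, one without ligand and one with constant ligand, were run with SNAP-549-labelled MS2 coat protein from 0.7 or 1.5 nM, doubling to 3 µM. The targets were designs transcribed by stalled E. coli RNA polymerase on Illumina sequencing-chip clusters, in 100 mM Tris-HCl pH 7.5, 80 mM KCl, 4 mM MgCl2, BSA, DTT, yeast tRNA and Tween-20. The apparent Kd is the median of filtered per-cluster binding-curve fits, with green signal normalised to red-channel RNA signal and control-cluster median Fmax.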

The mark [1] stands for this setting: designed as: OFF switch for theophylline, no ligand.
Where [2] appears, read: ligand present: theophylline, designed as: OFF switch for theophylline.
[3] abbreviates: designed as: ON switch for theophylline, no ligand.
Setting [4] is: ligand present: theophylline, designed as: ON switch for theophylline.

Broadly, the apparent Kd is the concentration giving half-maximal binding under the conditions of the assay. As for “UGACAUUGCUGCGAUACCAGACAUGAGGAUCACCCAUGUACCAAGGUACCCGAAAGGAAUGUCCCUUGGCAGCGCAGCAAUGUCU”, the “apparent Kd” value was 9.4 nM under setting [1] and 21.2 nM under setting [2].

As for “GGGUAUGAUCCGGAUACCAGCGAACAUGAGGAUCACCCAUGUGACCUAAGAUAGGCUCUACGCCCUUGGCAGCCGCGAUCGCGUU”, the “apparent Kd” value stood at 24.8 nM under setting [3] and 16.1 nM under setting [4].

As for “ACAUCCAGGUUAAUCGUGGACAUGGUCGAUACCAGUAUUUUAAUCUACCCUUGGCAGCGACAUGAGGAUCACCCAUGUGCGAUGA”, the “apparent Kd” value is, setting by setting: under setting [1], 14.3 nM; under setting [2], 31.4 nM.

As for “AUCGUACCUAAUGAUACCAGCAAGUGAUCAUAACAUGAGGAUCACCCAUGUAAUCAGUGAUGCCCUUGGCAGCAUAAUCGUUACA”, the “apparent Kd” value under setting [3] was 163 nM and the “apparent Kd” value under setting [4] was found to be 127 nM. As for “GCACCAGGUACGGAUACCAGCUAUAGGCCCUAUGGGCGACAUGAGGAUCACCCAUGUAAUGGCCCUUGGCAGCUGUACCUGGUGC”, the “apparent Kd” value worked out at 169 nM under setting [3] and 11.3 nM under setting [4]. Take “ACUAGUUGUGCAGAUACCAGACAUGAGGAUCACCCAUGUUUGGGUUGUUCGCAACUUCCUGUCCCUUGGCAGCUGUACAUCUAGA”: the “apparent Kd” value reads like this: under setting [1], 24.9 nM; under setting [2], 138 nM. In the case of “ACGAUACGACAUGAGGAUCACCCAUGUGAUACCAGCCUGGAAACAGGCCCUUGGCAGCACAAAUACUCCAGAAACGUAUCGAAAA”, the “apparent Kd” value was 204 nM under setting [1] and 469 nM under setting [2]. “AUUUUUCUAUCAGAUACCAGACAACUCCAAACAUGAGGAUCACCCAUGUAUUGGGUGUUCGUCCCUUGGCAGCUGUUAAUGUUAA”: the “apparent Kd” value came to 16.9 nM under setting [3] and 9.41 nM under setting [4]. With “GCACCAGGUACGGAUACCAGAAUUUGCCAAUUGGGUGAACAUGAGGAUCACCCAUGUUAUUUCCCUUGGCAGCCGUACCUGGUGC”, the “apparent Kd” value came out at 8.75 nM under setting [1] and 15.9 nM under setting [2]. For “UUAGAUAUGACGGAUACCAGCGUGUUGUAGAACAUGAGGAUCACCCAUGUAGUGAUCGAGCGCCCUUGGCAGCUGGUAUGUUUGG”, the “apparent Kd” value under setting [3] stood at 179 nM and the “apparent Kd” value under setting [4] is 482 nM. As for “ACAUGAGGAUCACCCAUGUGCCGUCUUGAUACCAGACGCGAAGUAGUCCCUUGGCAGCAACUACGUGACGGUCGCGCAUGUGUAG”, the “apparent Kd” value under setting [1] is 16.6 nM and the “apparent Kd” value under setting [2] came out at 28.6 nM. Regarding “UGACAUUGCUCAGAUACCAGACAUGAGGAUCACCCAUGUGCCAAACGUACAAUAAUAAAUGUCCCUUGGCAGCUGAGCAAUGUCU”, the “apparent Kd” value reads like this: under setting [1], 11.3 nM; under setting [2], 101 nM. On to “UAUUUGGUGCGCGAGCGUUGGAUAAUUGAUACCAGUGAAGAAGAGCGCCCUUGGCAGCGAAUCCUAACAUGAGGAUCACCCAUGU”, for which the “apparent Kd” value runs as follows: under setting [3], 41 nM; under setting [4], 56.7 nM.

On to “AUUUACAUGGUCAUAUAUAUAUCGUCAGAUACCAGACGAGAUAUUGUCCCUUGGCAGCUGUUACAUGAGGAUCACCCAUGUAAUU”, for which the “apparent Kd” value under setting [1] worked out at 85.8 nM and the “apparent Kd” value under setting [2] worked out at 83.7 nM. Turning to “UGUAUGUGAAGUGAUACCAGUCCAUAAACUGGAACAUGAGGAUCACCCAUGUAAUGGGUGGACCCUUGGCAGCACUUCUCAUACU”, the “apparent Kd” value by setting is: under setting [3], 122 nM; under setting [4], 136 nM.

With “ACAUGAGGAUCACCCAUGUCUGCCACUGAUACCAGCGGAAGAAAACGCCCUUGGCAGCAGAACAUGAGGAUCACCCAUGUAGGCU”, the “apparent Kd” value under setting [3] stood at 274 nM.

“AGAUGCCACUGUGGAUAGCACGAUGCCGAUACCAGCUAGGAAACUAGCCCUUGGCAGCGGUACAUGAGGAUCACCCAUGUAUCCU”: the “apparent Kd” value under setting [2] came out at 75 nM.

In the case of “AACUGGAAAAGUGAUACCAGAGACAUGAGGAUCACCCAUGUACAUGAGGAUCACCCAUGUCUCCCUUGGCAGCACAAAAGGGAGA”, the “apparent Kd” value came to 30.6 nM under setting [1] and 64.8 nM under setting [2]. The matching figures for “AGACAUGAGGAUCACCCAUGUAGUAUGGAUACCAGAUCCAGAUUUAUCCCUUGGCAGCUGUGGUACAGCGAUGGAUUGCUCCUAG”: 38 nM and 39.8 nM. The matching figures for “ACGAACUGUAGUGAUACCAGACACACAUGAGGAUCACCCAUGUUGUUAGCAUGGUGAAUAGUCCCUUGGCAGCACAGUUAGUUCG”: 98.6 nM and 217 nM.

In the case of “CAUACUUGAUCCUAUGAGCCUAUUUGUGAUACCAGCAUCUAAAUUUGCCCUUGGCAGCACUAACAUGAGGAUCACCCAUGUUAUA”, the “apparent Kd” value is, setting by setting: under setting [1], 34.9 nM; under setting [2], 71.8 nM. For the sequence “AAAAUAAAUAAAACACGUAACAUGAAGGAUACCAGACAGGAAACUGUCCCUUGGCAGCCUCUACAUGAGGAUCACCCAUGUCGUG”, under setting [4], the “apparent Kd” value amounted to 30.8 nM. Take “ACUUCAUGAGGUGAUACCAGCCAAUGACAUGAGGACAUGAGGAUCACCCAUGUUUAUGUAGGCCCUUGGCAGCAUUGUAACAUGA”: the “apparent Kd” value reads like this: under setting [3], 59.4 nM; under setting [4], 52.3 nM. Regarding “AUGUCGUUGAAUAUAGCGGCUUGGUGUGAUACCAGAAUGAUCAAAUUCCCUUGGCAGCAUUACAUGAGGAUCACCCAUGUUUAGG”, the “apparent Kd” value is, setting by setting: under setting [3], 23.7 nM; under setting [4], 22.9 nM.

Consider “AAACGUUGCUCAGAUACCAGACAUGAGGAUCACCCAUGUACCGAGGUACCCGAAAGGAAUGUCCCUUGGCAGCUGAGCAACGAAA”, for which the “apparent Kd” value under setting [1] was 11 nM and the “apparent Kd” value under setting [2] worked out at 123 nM. For the sequence “CGUGAUCCCUGUGAUACCAGAAGUACAUGAGGAUCACCCAUGUCAAACACAAAACCAAGCUUCCCUUGGCAGCAUAGUCGUUAAG”, the “apparent Kd” value came to 238 nM under setting [3] and 1310 nM under setting [4].

For the sequence “AUAUGAUCAUGGGAUACCAGAAAUGGUAUUCCUUUAUUUCUUACAUGAGGAUCACCCAUGUUCCCUUGGCAGCUUAUGAUCAUAU”, the “apparent Kd” value was determined as 75 nM under setting [1] and 282 nM under setting [2]. On the same counts, the results for “UUUUUCGCGGGUGAUACCAGCAAAGCUGUACUGGUCUGGUACAUGAGGAUCACCCAUGUUUGCCCUUGGCAGCGCUCGGGAGAAG” are 29.5 nM and 71.9 nM.

Turning to “UUAGAUAUGACGGAUACCAGCGUGUUGUAGAACAUGAGGAUCACCCAUGUAGUGAUCAUGCGCCCUUGGCAGCUGGUAUGUUUGG”, the “apparent Kd” value under setting [3] came to 262 nM and the “apparent Kd” value under setting [4] was determined as 829 nM. On the same counts, the results for “CUGCCAUGCAGAGAUACCAGUGCGCUCAGCACAUGAGGAUCACCCAUGUUGGCUGCCGAUCACCCUUGGCAGCUCUGCAUGGCAG” are 10.8 nM and 7.62 nM. Regarding “GUGAGGUUUGAUGAUACCAGAUGUGGUGGGAACAUGAGGAUCACCCAUGUUGUGAAACAGGUCCCUUGGCAGCAUGAGAGAGCUU”, the “apparent Kd” value is 47.8 nM under setting [3] and 44.3 nM under setting [4]. For “CUAGGAAACUAGUAAGGGUGGUAUUGAGAUACCAGUACAGAAAUGUACCCUUGGCAGCUCACUGCAACAUGAGGAUCACCCAUGU”, the “apparent Kd” value was 24.1 nM under setting [1] and 55.9 nM under setting [2]. On the same counts, the results for “ACGAUAGGACAUGAGGAUCACCCAUGUGAUACCAGCCUGGAAACAGGCCCUUGGCAGCACAAAUACUCCAGAAACCUAUCGAAUA” are 281 nM and 226 nM. The matching figures for “ACAUGAGGAUCACCCAUGUUCCUCGCCGAUACCAGUGAAGAAGAACGCCCUUGGCAGCGGAAAGAAUAUUUUGGAGAUGAGGUAU”: 164 nM and 189 nM.

As to “ACAUGAGGAUCCGAUACCAGCCACAUGAGGAUCACCCAUGUAGUACAUGAGGAUCACCCAGGCCCUUGGCAGCGGACAUGAGGAU”, the “apparent Kd” value by setting is: under setting [1], 178 nM; under setting [2], 1900 nM. In the case of “ACGACGCAUAGUGAUACCAGUAGAACAUGAGGAUCACCCAUGUCUGUGACGCACAAAUUCUGCCCUUGGCAGCACUAUGCGUCAG”, the “apparent Kd” value was found to be 11.4 nM under setting [3] and 33.3 nM under setting [4]. In the case of “UCCUCCUCCGGAAGGAGGAGGAGUUGCGAUACCAGCCCGGAAACGGGCCCUUGGCAGCGCACAUGAGGAUCACCCAUGUCAUGUU”, the “apparent Kd” value reads like this: under setting [1], 18.4 nM; under setting [2], 24.1 nM.

Turning to “AAAUAAAUCACAUGAGGAUCACCCAUGGAUACCAGGCCUGGAAACAGCCCUUGGCAGCCACAUGAGGAUCACCCAUGUGCUAAUA”, the “apparent Kd” value was determined as 213 nM under setting [1] and 219 nM under setting [2]. On the same counts, the results for “CGUGUGCGUUCUGAUACCAGAGACAUGAGGAUCACCCAUGUCCGAUCGUCCUGCCUCAGACUCCCUUGGCAGCAGGUUUUGUGCU” are 45.7 nM and 60.9 nM. On the same counts, the results for “ACAUAGAGAUUAAUCGUGGGCAUACUCGAUACCAGUAUUUUAACCUACCCUUGGCAGCGACAUGAGGAUCACCCAUGUGAGAUGA” are 22.2 nM and 39.5 nM. As for “AUUUAUUGUCGUGAUACCAGACAUACAUGAGGAUCACCCAUGUUAAGUAACAUUUUUUAGGUCCCUUGGCAGCACUUUUUAAUUA”, the “apparent Kd” value is 26.1 nM under setting [3] and 15.8 nM under setting [4]. For “GCACCAGGUACGGAUACCAGAGCAAGCCAAAUGAGUGAACAUGAGGAUCACCCAUGUUUGCUCCCUUGGCAGCCGUACCUGGUGC”, the “apparent Kd” value was 9.34 nM under setting [1] and 45.2 nM under setting [2].

For the sequence “CGCACAGAGAAUGAUACCAGCGAGGAAGCGACAUGAGGAUCACCCAUGUGCGAAUGAUCCCGCCCUUGGCAGCGUAAGUGAUCCC”, the “apparent Kd” value under setting [3] was determined as 111 nM and the “apparent Kd” value under setting [4] came out at 71.3 nM. In the case of “GCUGGGUGCGCAAGGACCUGGCGUUGCGAUACCAGCACGGUAACGUGCCCUUGGCAGCGCACAUGAGGAUCACCCAUGUGGUGUU”, the “apparent Kd” value reads like this: under setting [1], 276 nM; under setting [2], 310 nM.

On to “AUAGUCUAGAGUGAUACCAGACAACAUGAGGAUCACCCAUGUAGCAUAUGGUUAUCAUGAGUCCCUUGGCAGCACGCAUGUAUAG”, for which the “apparent Kd” value reads like this: under setting [1], 12.3 nM; under setting [2], 55.8 nM. The matching figures for “GCUUGGGUGGCCCAGCCCUGGCAGGGCGAUACCAGCACGGUAACGUGCCCUUGGCAGCGCACAUGAGGAUCACCCAUGUGGUGCG”: 127 nM and 266 nM. Turning to “ACACAUGAGGAUCACCCAUGUCCAAUAGAUACCAGUGAUACGGUGCACCCUUGGCAGCUGUUACUGAGUGAUGGUUCCCUCGGAA”, the “apparent Kd” value under setting [3] amounted to 67.6 nM and the “apparent Kd” value under setting [4] was found to be 97.1 nM.
